Calls of active or inactive are those of the source. The calls are words filed in the database; no cut-off is given here.
How the values were obtained:
Enterovirus A71 [1] = assay: Antiviral activity against Enterovirus 71 TW/2429/04 clinical isolates incubated for 2 to 3 days; type: functional; conditions: Enterovirus A
[2] = Inhibition of full length recombinant His6-tagged PI4K3alpha (unknown origin) expressed in Sf9 insect cells assessed as residual activity at 100 uM using PI : PS as substrate in presence of [gamma-33P]-ATP by scintillation counting method relative to control; conditions: Homo sapiens
Enterovirus A71 [3] = assay: Antiviral activity against Enterovirus 71 TW/1956/05 clinical isolates incubated for 2 to 3 days; type: functional; conditions: Enterovirus A
[4] = biological target: Glycogen synthase kinase-3 beta (Homo sapiens) (UniProt P49841); assay: Inhibition of full-length recombinant human N-terminal GST-tagged GSK3beta expressed in baculovirus infected sf9 cells assessed as residual activity at 100 uM using YRRAAVPPSPSLSRHSSPHQ(pS)EDEEE as substrate by ADP-Glo bioluminescence assay relative to control relative to control
Glycogen synthase kinase-3 beta (Homo sapiens), sequence (P49841 whole entry, looked up): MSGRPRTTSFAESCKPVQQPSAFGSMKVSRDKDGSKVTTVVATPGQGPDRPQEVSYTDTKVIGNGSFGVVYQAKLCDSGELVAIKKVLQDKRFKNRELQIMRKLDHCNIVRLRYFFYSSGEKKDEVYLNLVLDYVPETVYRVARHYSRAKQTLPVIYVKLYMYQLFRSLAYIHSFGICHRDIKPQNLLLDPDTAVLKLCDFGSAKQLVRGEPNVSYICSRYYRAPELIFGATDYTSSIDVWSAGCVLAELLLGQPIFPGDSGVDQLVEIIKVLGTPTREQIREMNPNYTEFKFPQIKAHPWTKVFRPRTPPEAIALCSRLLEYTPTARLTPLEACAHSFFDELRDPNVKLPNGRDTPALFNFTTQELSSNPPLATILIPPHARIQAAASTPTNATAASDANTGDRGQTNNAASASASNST
In short: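 Kinase run per the manufacturer's instructions with 10–50 ng enzyme in 10 μL at 30 °C for 10 min. NP-40 or BSA was added for some kinases. Compound was tested at 100 μM, with activity given as % residual. Values are the mean of two independent replicates.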

[5] = Cytotoxicity against human RD cells after 2 to 3 days by MTS method; type: cell-based
In short: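 Uninfected RD cells, 20 000/well in 2% FCS medium, run in parallel with the antiviral assay. Three 8-step 1:5 dilution series from 100 μM, 2-3 days. Read-out by 5% MTS, 1.5 h at 37 °C, absorbance 498 nm, as % of untreated controls. CC50 is the 50% metabolic activity point, median of 3 curves.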

Enterovirus A71 [6] = assay: Antiviral activity against Enterovirus 71 infected in RD cells assessed as reduction in virus-induced cytopathic effect incubated for 2 to 3 days; type: functional, cell-based; conditions: Enterovirus A, RD; read-out: EC50
In short: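 RD cells seeded at 20 000/well in MEM with 2% FCS and infected with EV71. Three 8-step 1:5 dilution series from 100 μM. Incubated 2-3 days until maximal CPE, then scored for CPE reduction. EC50 is the median of three dose-response curves.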

[7] = test system: Cystic fibrosis transmembrane conductance regulator (Homo sapiens), P13569 [F508del]; assay: Potentiator activity at CFTR F508 deletion mutant (unknown origin) expressed in HEK293 cells assessed as increase in aninon permeability at 10 uM […] by YFP probe based imaging method; type: cell-based
Cystic fibrosis transmembrane conductance regulator (Homo sapiens), P13569 [F508del], sequence (P13569 as listed by the source): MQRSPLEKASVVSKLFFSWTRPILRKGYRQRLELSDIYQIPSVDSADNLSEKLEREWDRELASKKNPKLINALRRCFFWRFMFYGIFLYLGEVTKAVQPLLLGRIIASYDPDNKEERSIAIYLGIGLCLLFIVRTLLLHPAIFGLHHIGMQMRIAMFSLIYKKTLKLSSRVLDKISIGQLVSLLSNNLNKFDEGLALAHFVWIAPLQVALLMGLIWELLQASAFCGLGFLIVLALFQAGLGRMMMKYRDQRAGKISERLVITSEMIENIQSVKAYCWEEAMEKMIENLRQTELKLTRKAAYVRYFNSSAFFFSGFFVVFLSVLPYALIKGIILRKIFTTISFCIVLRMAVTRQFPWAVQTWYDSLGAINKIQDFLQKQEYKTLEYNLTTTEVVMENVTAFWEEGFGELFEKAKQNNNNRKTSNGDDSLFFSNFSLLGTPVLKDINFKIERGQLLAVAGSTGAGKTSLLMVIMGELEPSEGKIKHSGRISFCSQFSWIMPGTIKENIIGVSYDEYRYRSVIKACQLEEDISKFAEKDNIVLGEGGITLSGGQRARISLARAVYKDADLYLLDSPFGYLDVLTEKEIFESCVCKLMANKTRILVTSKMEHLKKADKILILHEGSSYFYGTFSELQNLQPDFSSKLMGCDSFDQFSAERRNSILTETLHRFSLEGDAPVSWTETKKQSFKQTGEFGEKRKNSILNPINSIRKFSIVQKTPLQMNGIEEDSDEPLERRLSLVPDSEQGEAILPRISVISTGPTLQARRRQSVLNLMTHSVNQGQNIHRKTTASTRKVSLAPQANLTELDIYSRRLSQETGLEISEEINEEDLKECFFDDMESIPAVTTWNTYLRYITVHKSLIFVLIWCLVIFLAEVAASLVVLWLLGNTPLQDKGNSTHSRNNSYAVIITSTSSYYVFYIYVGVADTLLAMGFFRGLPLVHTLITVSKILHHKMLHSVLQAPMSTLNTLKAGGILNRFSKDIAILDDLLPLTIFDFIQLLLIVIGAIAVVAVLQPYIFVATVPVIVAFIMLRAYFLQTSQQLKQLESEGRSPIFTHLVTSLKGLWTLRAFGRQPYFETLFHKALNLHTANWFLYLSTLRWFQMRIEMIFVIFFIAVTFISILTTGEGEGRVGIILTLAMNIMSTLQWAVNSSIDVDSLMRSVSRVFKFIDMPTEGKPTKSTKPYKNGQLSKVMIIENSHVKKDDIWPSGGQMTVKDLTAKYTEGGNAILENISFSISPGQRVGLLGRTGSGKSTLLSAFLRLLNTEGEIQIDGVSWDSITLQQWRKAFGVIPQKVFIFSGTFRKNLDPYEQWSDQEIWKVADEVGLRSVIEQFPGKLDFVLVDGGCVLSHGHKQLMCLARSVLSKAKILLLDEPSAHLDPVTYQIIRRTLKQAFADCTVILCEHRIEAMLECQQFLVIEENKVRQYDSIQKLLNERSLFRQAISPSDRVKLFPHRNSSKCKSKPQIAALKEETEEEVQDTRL

Enterovirus A71 [8] = assay: Antiviral activity against Enterovirus 71 TW/70902/08 clinical isolates incubated for 2 to 3 days; type: functional; conditions: Enterovirus A

Structure (SMILES): CC(=O)c1cccc(Nc2nc(-c3sc(NC(=O)OC(C)(C)C)nc3C)cs2)c1
- EC50 (Enterovirus A71 [1]): 1.17 µM
- Activity [2]: 69%
- EC50 (Enterovirus A71 [3]): < 1.39 µM
- Activity [4]: 79%
- CC50 [5]: 42.3 µM
- EC50 (Enterovirus A71 [6]): 1.42 µM
- Activity [7]: inactive
- EC50 (Enterovirus A71 [8]): 3.58 µM

Reference: ChEMBL document CHEMBL3997800, “Discovery of Multitarget Agents Active as Broad-Spectrum Antivirals and Correctors of Cystic Fibrosis Transmembrane Conductance Regulator for Associated Pulmonary Diseases” (J Med Chem, 2017)
